pEC50, pIC50: −log10 of the molar value. Calls of active or inactive are those of the source. No cut-off for these calls is given here.
Legend:
Plasmodium falciparum [1] = assay: Antiplasmodial activity against chloroquine-resistant Plasmodium falciparum W2 as LDH activity after 48 hrs; type: functional, organism-based; settings: W2, 48 h
Procedure, shortened: (§1)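 Asynchronous P. falciparum cultures (2% hematocrit, 2% parasitemia) were exposed to compound dilutions prepared in DMSO. They were incubated 48 h at 37 °C in a humidified chamber under 90% N2, 5% CO2, 5% O2. Growth was read as parasite lactate dehydrogenase activity using Malstat reagent. Medium-only and erythrocyte-only wells were included, with chloroquine and artemisinin as positive and DMSO as negative controls.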

[2] = target: T1, Cysteine protease falcipain-3 (Plasmodium falciparum, UniProt Q9NBA7); assay: Inhibition of Plasmodium falciparum recombinant falcipain-3
T1 sequence (Q9NBA7 whole entry): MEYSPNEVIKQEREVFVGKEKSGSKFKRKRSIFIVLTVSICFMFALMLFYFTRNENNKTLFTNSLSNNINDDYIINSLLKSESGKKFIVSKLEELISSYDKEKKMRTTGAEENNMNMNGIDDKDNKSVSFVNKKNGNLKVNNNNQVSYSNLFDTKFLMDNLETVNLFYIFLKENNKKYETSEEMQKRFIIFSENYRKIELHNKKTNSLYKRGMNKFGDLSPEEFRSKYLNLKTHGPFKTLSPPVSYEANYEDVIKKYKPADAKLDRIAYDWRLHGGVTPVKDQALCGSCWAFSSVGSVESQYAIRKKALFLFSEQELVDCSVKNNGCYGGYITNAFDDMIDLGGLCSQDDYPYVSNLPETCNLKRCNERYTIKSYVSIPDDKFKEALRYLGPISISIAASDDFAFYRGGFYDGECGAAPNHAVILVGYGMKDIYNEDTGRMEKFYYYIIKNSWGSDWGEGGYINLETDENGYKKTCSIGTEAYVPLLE
Procedure, shortened: (§2)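 Equal amounts of recombinant enzyme preincubated 30 min at room temperature with serial inhibitor dilutions from DMSO stocks (DMSO at most 1% in assay) in 100 mM sodium acetate pH 5.5, 10 mM dithiothreitol. Z-Leu-Arg-AMC then added to 25 μM final; fluorescence followed 15 min at room temperature. IC50 taken from percent activity versus concentration plots.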

Vero = assay: Cytotoxicity against Vero cells at 23.8 ug/mL by Neutral red assay; type: cell-based; settings: chlorocebus sabaeus
Procedure, shortened: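 VERO monkey kidney […] exposed to compounds alongside the antiparasitic assays, viability by Neutral Red uptake; highest concentration tested 23.8 μg/mL; IC50 computed from growth inhibition curve.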

Plasmodium falciparum [3] = assay: Antiplasmodial activity against chloroquine-sensitive Plasmodium falciparum D6 after 48 hrs as LDH reporter activity; type: functional, organism-based; settings: D6, 48 h; procedure, shortened: as §1
Leishmania donovani = assay: Antileishmanial activity against Leishmania donovani promastigotes after 72 hrs by Alamar blue assay; type: functional, organism-based
Procedure, shortened: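 L. donovani promastigote culture at 2 × 10⁶ cells/mL given diluted compounds, incubated 72 h at 26 °C; growth read by Alamar blue. Pentamidine and amphotericin B as reference agents; IC50 computed from growth inhibition curve.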

Falcipain 2 = target: T2, Falcipain 2 (Plasmodium falciparum, UniProt Q9N6S8); assay: Inhibition of Plasmodium falciparum recombinant falcipain-2; procedure, shortened: as §2
T2 sequence (Q9N6S8 whole entry): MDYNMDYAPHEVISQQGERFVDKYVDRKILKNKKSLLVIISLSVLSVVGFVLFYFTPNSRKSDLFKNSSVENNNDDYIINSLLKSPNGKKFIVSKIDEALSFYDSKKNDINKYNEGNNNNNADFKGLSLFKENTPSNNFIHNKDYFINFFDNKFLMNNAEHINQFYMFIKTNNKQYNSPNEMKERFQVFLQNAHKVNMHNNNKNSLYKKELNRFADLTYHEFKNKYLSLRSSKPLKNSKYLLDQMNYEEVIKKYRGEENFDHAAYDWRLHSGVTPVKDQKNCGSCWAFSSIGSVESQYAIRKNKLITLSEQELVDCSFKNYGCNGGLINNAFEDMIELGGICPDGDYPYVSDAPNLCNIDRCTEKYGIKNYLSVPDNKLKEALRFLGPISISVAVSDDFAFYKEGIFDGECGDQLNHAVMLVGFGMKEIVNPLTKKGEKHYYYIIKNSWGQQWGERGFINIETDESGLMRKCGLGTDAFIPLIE

Cysteine protease = target: T3, Cysteine protease (Leishmania donovani, UniProt Q95WR6); assay: (§3) Inhibition of Leishmania donovani cysteine protease
T3 sequence (Q95WR6 whole entry): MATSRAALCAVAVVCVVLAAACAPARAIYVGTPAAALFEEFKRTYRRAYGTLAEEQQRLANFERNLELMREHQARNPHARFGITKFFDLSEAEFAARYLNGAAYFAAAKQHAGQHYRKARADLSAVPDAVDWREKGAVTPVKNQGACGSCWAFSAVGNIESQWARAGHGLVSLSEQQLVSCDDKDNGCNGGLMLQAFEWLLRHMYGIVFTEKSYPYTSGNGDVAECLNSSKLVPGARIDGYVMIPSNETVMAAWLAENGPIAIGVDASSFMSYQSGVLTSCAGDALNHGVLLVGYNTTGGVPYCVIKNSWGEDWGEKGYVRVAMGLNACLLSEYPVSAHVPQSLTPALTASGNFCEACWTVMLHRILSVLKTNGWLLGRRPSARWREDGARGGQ

[4] = target: T4, Cysteine protease (Leishmania donovani) (UniProt Q95WR6); assay: as §3
T4 sequence (whole entry): T3 sequence (Q95WR6 whole entry)

SMILES	pEC50 (Plasmodium falciparum [1])	pIC50 [2]	Activity (Vero)	pEC50 (Plasmodium falciparum [3])	Activity (Leishmania donovani)	pIC50 (Falcipain 2)	pIC50 (Cysteine protease)	pIC50 (Leishmania donovani)	Activity [4]
Oc1ccc(/C=N/c2ccc(/N=C/c3ccc(O)cc3O)c(Cl)c2)c(O)c1	4.68	5.12	Non-toxic	4.91	inactive	5.68	4.19	–	–
CCCc1cc(=O)[nH]c(SCC(=O)Nc2ccccc2)n1	–	< 4.30	Non-toxic	–	–	4.22	–	–	–
OC[C@@H](O)/C=N/Nc1nc(Nc2ccccc2)nc(Nc2ccccc2)n1	5.48	< 4.30	Non-toxic	5.60	–	< 4.30	–	5.72	inactive
O=C(Cn1nnc(-c2ccccc2)n1)N/N=C1\C(=O)Nc2ccccc21	4.36	< 4.30	Non-toxic	4.16	inactive	4.56	3.89	–	–
CC(C)CC(=O)N[C@H](C(=O)N[C@H](C(=O)N[C@@H](CC(C)C)[C@@H](O)CC(=O)N[C@@H](C)C(=O)N[C@@H](CC(C)C)[C@@H](O)CC(=O)O)C(C)C)C(C)C [PEPSTATIN]	–	–	–	–	–	–	6.80	–	–
C[C@@H]1[C@H](O)[C@@H](C)/C=C/C=C/C=C/C=C/C=C/C=C/C=C/[C@H](O[C@@H]2O[C@H](C)[C@@H](O)[C@H](N)[C@@H]2O)C[C@@H]2O[C@](O)(C[C@@H](O)C[C@@H](O)[C@H](O)CC[C@@H](O)C[C@@H](O)CC(=O)O[C@H]1C)C[C@H](O)[C@H]2C(=O)O [AMPHOTERICIN B]	–	–	–	–	–	–	–	6.80	–
O=C(N/N=C/c1ccccc1O)c1cccc(C(=O)N/N=C/c2ccccc2O)n1	5.21	4.98	Non-toxic	5.43	inactive	5.15	–	–	inactive
O=C(CSc1nnnn1-c1ccccc1)Nc1ccc(-n2cnnn2)cc1	4.30	5.27	Non-toxic	4.20	inactive	5.12	–	–	inactive
O=C(CN1C(=O)/C(=N\NC(=O)c2ccncc2)c2ccccc21)Nc1ccccc1	4.22	4.21	Non-toxic	4.25	inactive	4.39	4.20	–	–
O=C(CSc1ccc2ccccc2n1)N/N=C/c1ccc(O)cc1O	4.17	< 4.30	Non-toxic	4.49	inactive	4.20	–	–	inactive
O=C(NCc1ccc(/C=c2/sc3n(c2=O)CCN=3)o1)C(=O)Nc1ccccc1	< 4.22	4.93	Non-toxic	< 4.22	inactive	5.21	–	–	inactive
Oc1ccc(/C=N/CC/N=C/c2ccc(O)cc2O)c(O)c1	4.13	< 4.30	Non-toxic	4.33	inactive	4.68	–	–	inactive
O=C(Nc1cccc(O)c1)c1cccc(S(=O)(=O)Nc2cccc(O)c2)c1	4.42	< 4.30	Non-toxic	4.45	–	< 4.30	–	6.52	inactive
CCCS(=O)(=O)N1CCN(S(=O)(=O)c2ccc3ccccc3c2)CC1	< 4.21	4.53	Non-toxic	< 4.21	inactive	4.91	–	–	inactive
OC[C@H](O)/C=N/Nc1nc(Nc2ccccc2)nc(N2CCCCC2)n1	5.28	< 4.30	Non-toxic	5.32	–	4.26	–	5.44	inactive
O=C(Cc1nnc(NC(=O)c2ccccc2)s1)N/N=C\c1ccc(O)c(O)c1	< 4.22	< 4.30	Non-toxic	< 4.22	inactive	4.51	–	–	inactive
C[C@@H]1CC[C@H]2[C@@H](C)C(=O)O[C@@H]3O[C@@]4(C)CC[C@@H]1[C@]32OO4 [ARTEMISININ]	7.77	–	–	7.92	–	–	–	–	–
CCCc1cc(O)nc(SCC(=O)Nc2ccccc2)n1	< 4.11	–	–	< 4.11	inactive	–	–	–	inactive
CCOP(=O)(CC(=O)NNC(=O)Nc1cccc2ccccc12)OCC	4.39	< 4.30	Non-toxic	4.28	inactive	4.27	–	–	inactive
COC(=O)c1ccccc1NC(=O)COC(=O)CSc1nc(C)cc(C)n1	4.21	4.92	Non-toxic	4.21	inactive	5.21	–	–	inactive
N=C(N)c1ccc(OCCCCCOc2ccc(C(=N)N)cc2)cc1 [PENTAMIDINE]	–	–	–	–	–	–	–	5.70	–
O=C(N/N=C/c1ccc(/C=N/NC(=O)c2ccccc2O)cc1)c1ccccc1O	4.46	4.56	Non-toxic	4.51	inactive	5.66	–	–	inactive
O=C(CNC(=O)[C@@H]1COc2ccccc2O1)N/N=C/c1cccs1	4.16	< 4.30	Non-toxic	4.16	inactive	4.58	–	–	inactive
N#CCC(=O)N/N=C\c1ccc(OCC(=O)Nc2ccc(F)cc2)cc1	4.17	< 4.30	Non-toxic	4.23	inactive	5.24	–	–	inactive
Oc1ccc(Nc2nc(-c3cccnc3)cs2)cc1	4.30	< 4.30	Non-toxic	4.28	–	4.65	–	4.94	inactive
Cc1cccc(NC(=O)CCC(=O)N/N=C/c2cc(Cl)ccc2O)c1	4.92	5.27	Non-toxic	4.87	inactive	5.12	–	–	inactive
C/C(=N\NS(=O)(=O)c1ccc(C)cc1)c1c(O)c2ccccc2oc1=O	4.19	4.86	Non-toxic	4.19	inactive	5.41	–	–	inactive
CCN(CC)CCCC(C)Nc1ccnc2cc(Cl)ccc12 (stereo not drawn) [CHLOROQUINE]	6.55	–	–	8.05	–	–	–	–	–
CC(C)C[C@H](NC(=O)[C@H]1O[C@@H]1C(=O)O)C(=O)NCCCCN=C(N)N [E-64]	–	7.46	–	–	–	7.82	–	–	–

From ChEMBL document CHEMBL1149285, “Identification of novel parasitic cysteine protease inhibitors using virtual screening. 1. The ChemBridge database” (J Med Chem, 2004)
